From ChEMBL document CHEMBL3352176, “Synthesis and evaluation of novel dapsone-thalidomide hybrids for the treatment of type 2 leprosy reactions” (Bioorg Med Chem Lett, 2014)

Columns and labels:
L929 [1] = assay: Antiinflammatory activity against mouse L929 cells assessed as inhibition of LPS-induced TNFalpha production at 125 uM after 48 hrs; format: functional; conditions: L929, 48 h
Method in brief: (§1)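 Mouse L929 fibroblasts were stimulated with lipopolysaccharide and exposed to compounds at 15.62 µM and 125 µM. TNFα was quantified in culture supernatants in pg/mL and expressed as percent decrease versus stimulated cells. Thalidomide served as the reference control.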

L929 [2] = assay: Antiinflammatory activity against mouse L929 cells assessed as inhibition of LPS-induced TNFalpha production after 48 hrs; format: functional, cell-based; method in brief: as §1
L929 [3] = assay: Antiinflammatory activity against mouse L929 cells assessed as inhibition of LPS-induced TNFalpha production at 15.625 uM after 48 hrs; format: functional; conditions: L929, 48 h; method in brief: as §1
[4] = Cytotoxicity against mouse L929 cells assessed as cell viability up to 150 uM; format: cell-based; conditions: read-out: Activity
Mus musculus = assay: Antinociceptive effect in mouse assessed as inhibition of acetic acid-induced abdominal constriction at 100 uM/kg, po; format: functional, Abdomen
Salmonella typhimurium [5] = assay: Genotoxicity in Salmonella typhimurium TA100 assessed as mutagenic index at 8 umol/plate in presence of S9 liver extract; format: toxicity, organism-based, Liver S9 fraction; conditions: salmonella enterica subsp. enterica serovar typhimurium
Salmonella typhimurium [6] = assay: Genotoxicity in Salmonella typhimurium TA100 assessed as mutagenic index at 16 umol/plate in presence of S9 liver extract; format: toxicity, organism-based, Liver S9 fraction; conditions: salmonella enterica subsp. enterica serovar typhimurium
Salmonella typhimurium [7] = assay: Genotoxicity in Salmonella typhimurium TA100 assessed as mutagenic index at 4 umol/plate; format: toxicity, organism-based; conditions: salmonella enterica subsp. enterica serovar typhimurium
Salmonella typhimurium [8] = assay: Genotoxicity in Salmonella typhimurium TA100 assessed as mutagenic index at 32 umol/plate; format: toxicity, organism-based; conditions: salmonella enterica subsp. enterica serovar typhimurium
Salmonella typhimurium [9] = assay: Genotoxicity in Salmonella typhimurium TA102 assessed as mutagenic index at 8 umol/plate in presence of S9 liver extract; format: toxicity, organism-based, Liver S9 fraction; conditions: salmonella enterica subsp. enterica serovar typhimurium
Salmonella typhimurium [10] = assay: Genotoxicity in Salmonella typhimurium TA102 assessed as mutagenic index at 4 umol/plate in presence of S9 liver extract; format: toxicity, organism-based, Liver S9 fraction; conditions: salmonella enterica subsp. enterica serovar typhimurium
Salmonella typhimurium [11] = assay: Genotoxicity in Salmonella typhimurium TA100 assessed as mutagenic index at 4 umol/plate in presence of S9 liver extract; format: toxicity, organism-based, Liver S9 fraction; conditions: salmonella enterica subsp. enterica serovar typhimurium
Mycobacterium leprae = assay: Antimycobacterial activity against Mycobacterium leprae inoculated in mouse model assessed as mean number of bacilli at 200 mg/kg, po 5 days/week for 4 weeks (reference value: 3.56 x 10^6 cells); format: functional
Salmonella typhimurium [12] = assay: Genotoxicity in Salmonella typhimurium TA102 assessed as mutagenic index at 8 umol/plate; format: toxicity, organism-based; conditions: salmonella enterica subsp. enterica serovar typhimurium
Salmonella typhimurium [13] = assay: Genotoxicity in Salmonella typhimurium TA102 assessed as mutagenic index at 32 umol/plate; format: toxicity, organism-based; conditions: salmonella enterica subsp. enterica serovar typhimurium
Salmonella typhimurium [14] = assay: Genotoxicity in Salmonella typhimurium TA102 assessed as mutagenic index at 32 umol/plate in presence of S9 liver extract; format: toxicity, organism-based, Liver S9 fraction; conditions: salmonella enterica subsp. enterica serovar typhimurium
Salmonella typhimurium [15] = assay: Genotoxicity in Salmonella typhimurium TA100 assessed as mutagenic index at 16 umol/plate; format: toxicity, organism-based; conditions: salmonella enterica subsp. enterica serovar typhimurium
Salmonella typhimurium [16] = assay: Genotoxicity in Salmonella typhimurium TA100 assessed as mutagenic index at 32 umol/plate in presence of S9 liver extract; format: toxicity, organism-based, Liver S9 fraction; conditions: salmonella enterica subsp. enterica serovar typhimurium
Salmonella typhimurium [17] = assay: Genotoxicity in Salmonella typhimurium TA102 assessed as mutagenic index at 16 umol/plate in presence of S9 liver extract; format: toxicity, organism-based, Liver S9 fraction; conditions: salmonella enterica subsp. enterica serovar typhimurium
Salmonella typhimurium [18] = assay: Genotoxicity in Salmonella typhimurium TA102 assessed as mutagenic index at 4 umol/plate; format: toxicity, organism-based; conditions: salmonella enterica subsp. enterica serovar typhimurium
Salmonella typhimurium [19] = assay: Genotoxicity in Salmonella typhimurium TA102 assessed as mutagenic index at 2 umol/plate; format: toxicity, organism-based; conditions: salmonella enterica subsp. enterica serovar typhimurium
Salmonella typhimurium [20] = assay: Genotoxicity in Salmonella typhimurium TA100 assessed as mutagenic index at 8 umol/plate; format: toxicity, organism-based; conditions: salmonella enterica subsp. enterica serovar typhimurium
Salmonella typhimurium [21] = assay: Genotoxicity in Salmonella typhimurium TA102 assessed as mutagenic index at 2 umol/plate in presence of S9 liver extract; format: toxicity, organism-based, Liver S9 fraction; conditions: salmonella enterica subsp. enterica serovar typhimurium
Salmonella typhimurium [22] = assay: Genotoxicity in Salmonella typhimurium TA100 assessed as mutagenic index at 2 umol/plate; format: toxicity, organism-based; conditions: salmonella enterica subsp. enterica serovar typhimurium
Salmonella typhimurium [23] = assay: Genotoxicity in Salmonella typhimurium TA102 assessed as mutagenic index at 16 umol/plate; format: toxicity, organism-based; conditions: salmonella enterica subsp. enterica serovar typhimurium
Salmonella typhimurium [24] = assay: Genotoxicity in Salmonella typhimurium TA100 assessed as mutagenic index at 2 umol/plate in presence of S9 liver extract; format: toxicity, organism-based, Liver S9 fraction; conditions: salmonella enterica subsp. enterica serovar typhimurium
Salmonella typhimurium [25] = assay: Genotoxicity in Salmonella typhimurium TA100 at 1.25 ug/plate assessed as number of revertants per plate in presence of S9 liver extract (reference value: 128.9 +/- 7.3 no unit); format: toxicity, organism-based, Liver S9 fraction; conditions: salmonella enterica subsp. enterica serovar typhimurium
Salmonella typhimurium [26] = assay: Genotoxicity in Salmonella typhimurium TA102 at 3 ug/plate assessed as number of revertants per plate (reference value: 301 +/- 5.2 no unit); format: toxicity, organism-based; conditions: salmonella enterica subsp. enterica serovar typhimurium

SMILES: O=C1c2ccccc2C(=O)N1c1ccc(S(=O)(=O)Nc2ccccn2)cc1
- inhibition at 125 µM (L929 [1]): 66.6%
- inhibition (L929 [2]): Dose-dependent effect
- inhibition at 15.625 µM (L929 [3]): 26.5%
- viability [4]: > 90%
- inhibition (INH) (Mus musculus): 49.8%

SMILES: N=C(N)NS(=O)(=O)c1ccc(N2C(=O)c3ccccc3C2=O)cc1
- inhibition at 125 µM (L929 [1]): 7.24%
- inhibition (L929 [2]): Dose-dependent effect
- inhibition at 15.625 µM (L929 [3]): 0%
- viability [4]: > 90%
- inhibition (INH) (Mus musculus): 29.63%

SMILES: COc1cnc(NS(=O)(=O)c2ccc(N3C(=O)c4ccccc4C3=O)cc2)nc1
- inhibition at 125 µM (L929 [1]): 80.8%
- inhibition (L929 [2]): Dose-dependent effect
- inhibition at 15.625 µM (L929 [3]): 73.5%
- viability [4]: > 90%
- inhibition (INH) (Mus musculus): 27.57%

SMILES: O=C1c2ccccc2C(=O)N1c1ccc(S(=O)(=O)Nc2ncccn2)cc1
- inhibition at 125 µM (L929 [1]): 79.3%
- inhibition (L929 [2]): Dose-dependent effect
- inhibition at 15.625 µM (L929 [3]): 33.7%
- viability [4]: > 90%
- inhibition (INH) (Mus musculus): 39.1%

SMILES: Cc1cc(C)nc(NS(=O)(=O)c2ccc(N3C(=O)c4ccccc4C3=O)cc2)n1
- inhibition at 125 µM (L929 [1]): 81.3%
- inhibition (L929 [2]): Dose-dependent effect
- inhibition at 15.625 µM (L929 [3]): 53.9%
- viability [4]: > 90%
- inhibition (INH) (Mus musculus): 27.37%

SMILES: NS(=O)(=O)c1ccc(N2C(=O)c3ccccc3C2=O)cc1
- inhibition at 125 µM (L929 [1]): 70.7%
- inhibition (L929 [2]): Dose-dependent effect
- inhibition at 15.625 µM (L929 [3]): 53%
- viability [4]: > 90%
- inhibition (INH) (Mus musculus): 26.75%

SMILES: Nc1ccc(NS(=O)(=O)c2ccc(N3C(=O)c4ccccc4C3=O)cc2)cc1
- inhibition at 125 µM (L929 [1]): 40.6%
- inhibition (L929 [2]): Dose-dependent effect
- inhibition at 15.625 µM (L929 [3]): 28.8%
- viability [4]: > 90%
- inhibition (INH) (Mus musculus): 35.2%

SMILES: Cc1ccnc(NS(=O)(=O)c2ccc(N3C(=O)c4ccccc4C3=O)cc2)n1
- inhibition at 125 µM (L929 [1]): 87.8%
- Activity (Salmonella typhimurium [5]): 1.33
- Activity (Salmonella typhimurium [6]): 1.64
- inhibition (L929 [2]): Dose-dependent effect
- Activity (Salmonella typhimurium [7]): 1.19
- Activity (Salmonella typhimurium [8]): 1.59
- inhibition at 15.625 µM (L929 [3]): 86.3%
- Activity (Salmonella typhimurium [9]): 1.24
- Activity (Salmonella typhimurium [10]): 1.17
- Activity (Salmonella typhimurium [11]): 1.21
- Activity (Mycobacterium leprae): 2500000
- Activity (Salmonella typhimurium [12]): 1.26
- Activity (Salmonella typhimurium [13]): 1.4
- Activity (Salmonella typhimurium [14]): 1.38
- Activity (Salmonella typhimurium [15]): 1.61
- Activity (Salmonella typhimurium [16]): 1.59
- Activity (Salmonella typhimurium [17]): 1.31
- viability [4]: > 90%
- Activity (Salmonella typhimurium [18]): 1.22
- Activity (Salmonella typhimurium [19]): 1.08
- Activity (Salmonella typhimurium [20]): 1.33
- Activity (Salmonella typhimurium [21]): 1.07
- Activity (Salmonella typhimurium [22]): 1.07
- Activity (Salmonella typhimurium [23]): 1.36
- Activity (Salmonella typhimurium [24]): 1.08
- inhibition (INH) (Mus musculus): 34.15%

SMILES: Nc1ccc2cc3ccccc3cc2c1 [2-AMINOANTHRACENE]
- Activity (Salmonella typhimurium [25]): 2540

SMILES: Cc1c(N(C)CS(=O)(=O)O)c(=O)n(-c2ccccc2)n1C [METAMIZOLE]
- inhibition (INH) (Mus musculus): 33.5%

SMILES: Cc1cc(NS(=O)(=O)c2ccc(N3C(=O)c4ccccc4C3=O)cc2)no1
- inhibition at 125 µM (L929 [1]): 34.1%
- inhibition (L929 [2]): Dose-dependent effect
- inhibition at 15.625 µM (L929 [3]): 16.2%
- viability [4]: > 90%
- inhibition (INH) (Mus musculus): 17.9%

SMILES: O=C1CCC(N2C(=O)c3ccccc3C2=O)C(=O)N1 (stereo not drawn) [THALIDOMIDE]
- inhibition at 125 µM (L929 [1]): 42.8%
- inhibition at 15.625 µM (L929 [3]): 35.4%
- Activity (Mycobacterium leprae): 4600000
- inhibition (INH) (Mus musculus): 42.2%

SMILES: COc1cccc2c1C(=O)c1c(O)c3c(c(O)c1C2=O)C[C@@](O)(C(C)=O)C[C@@H]3O[C@H]1C[C@H](N)[C@H](O)[C@H](C)O1 [DAUNORUBICIN]
- Activity (Salmonella typhimurium [26]): 902
